Results taken from ChEMBL document CHEMBL1140458, “Design and synthesis of novel antibacterial peptide-resin conjugates” (Bioorg Med Chem Lett, 2007).
Converted amounts (≈) assume the structure as drawn. Residues, ends and D or L forms follow the SMILES beside them.

Tests used:
Staphylococcus aureus = test: Antibacterial activity against Staphylococcus aureus ATCC 6538 by microdilution method; type: functional
How it was run: (§1)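 Modified microdilution method. For the resin conjugates, the amount added to the medium volume was based on the total peptide quantity bound to the resin, as calculated by Fmoc titration.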

Micrococcus luteus = test: Antibacterial activity against Micrococcus luteus ATCC 9341 by microdilution method; type: functional; how it was run: as §1
Pseudomonas aeruginosa = test: Antibacterial activity against Pseudomonas aeruginosa ATCC 9027 by microdilution method; type: functional; how it was run: as §1
Escherichia coli = test: Antibacterial activity against Escherichia coli ATCC 25922 by microdilution method; type: functional; how it was run: as §1
[1] = Cytotoxicity against human erythrocytes assessed as hemolysis; type: cell-based; settings: erythrocyte

| SMILES | MIC (Staphylococcus aureus) | MIC (Micrococcus luteus) | MIC (Pseudomonas aeruginosa) | MIC (Escherichia coli) | Activity [1] |
| --- | --- | --- | --- | --- | --- |
| CC(C)[C@H](NC(=O)[C@H](CCCCN)NC(=O)[C@@H](NC(=O)[C@H](CCCCN)NC(=O)[C@H](Cc1ccccc1)NC(=O)[C@H](CCCCN)NC(=O)[C@@H](NC(=O)[C@H](CCCCN)NC(=O)[C@@H](N)Cc1ccccc1)C(C)C)C(C)C)C(=O)N[C@@H](CCCCN)C(N)=O (H-FKVKFKVKVK-NH2) | 1.56 µg/mL (≈ 1.25 µM) | 3.12 µg/mL (≈ 2.5 µM) | 6.25 µg/mL (≈ 5 µM) | 3.12 µg/mL (≈ 2.5 µM) | Not Active |
| CC(C)[C@H](NC(=O)[C@H](CCCCN)NC(=O)[C@H](CCCCN)NC(=O)[C@H](CCCCN)NC(=O)[C@H](CCCCN)NC(=O)[C@H](CCCCN)NC(=O)[C@@H](NC(=O)[C@@H](NC(=O)[C@@H](N)Cc1ccccc1)C(C)C)C(C)C)C(=O)N[C@@H](Cc1ccccc1)C(N)=O (H-FVVKKKKKVF-NH2) | > 400 µg/mL | > 400 µg/mL | > 400 µg/mL | > 400 µg/mL | – |
| CC[C@H](C)[C@H](NC(=O)CN)C(=O)NCC(=O)N[C@@H](CCCCN)C(=O)N[C@@H](Cc1ccccc1)C(=O)N[C@@H](CC(C)C)C(=O)N[C@@H](Cc1c[nH]cn1)C(=O)N[C@@H](CO)C(=O)N[C@@H](C)C(=O)N[C@@H](CCCCN)C(=O)N[C@@H](CCCCN)C(=O)N[C@@H](Cc1ccccc1)C(=O)NCC(=O)N[C@@H](CCCCN)C(=O)N[C@@H](C)C(=O)N[C@@H](Cc1ccccc1)C(=O)N[C@H](C(=O)NCC(=O)N[C@@H](CCC(=O)O)C(=O)N[C@H](C(=O)N[C@@H](CCSC)C(=O)N[C@@H](CC(N)=O)C(=O)N[C@@H](CO)C(=O)O)[C@@H](C)CC)C(C)C [MAGAININ 2] (H-GIGKFLHSAKKFGKAFVGEIMNS-OH) | 50 µg/mL (≈ 20.3 µM) | 50 µg/mL (≈ 20.3 µM) | 25 µg/mL (≈ 10.1 µM) | 50 µg/mL (≈ 20.3 µM) | – |
